From ChEMBL document CHEMBL1142121, “Triterpenoids from the floral spikes of Betula platyphylla var. japonica and their reversing activity against multidrug-resistant cancer cells” (J Nat Prod, 2007)
Active and inactive are the calls of the source. No cut-off for these calls is given here.

Assays:
[1] = Cytotoxicity against human doxorubicin-resistant K562/Adr cells in presence of 1 uM doxorubicin after 48 hrs by MTT assay; type: cell-based
K562 = test: Cytotoxicity against human K562 cells after 48 hrs by MTT assay; type: cell-based; conditions: K562, 48 h
In short: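 K562 leukemia cells, 1 × 10^4 cells/well in medium with 10% FBS, preincubated 24 h. Test samples were then added at various concentrations (DMSO final <0.5%) for 48 h at 37 °C, 5% CO2. MTT assay. IC50 was 50% absorbance relative to vehicle controls. Mean ± SE from 3–4 experiments.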

[2] = Cytotoxicity against human doxorubicin-resistant K562/Adr cells after 48 hrs by MTT assay; type: cell-based
In short: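 Doxorubicin-resistant K562/Adr cells, maintained in RPMI1640/10% FBS containing 0.5 µM doxorubicin. Seeded at 1 × 10^4 cells/well, preincubated 24 h, then incubated 48 h at 37 °C, 5% CO2 with graded test concentrations (DMSO final <0.5%). MTT read-out. IC50 was 50% of vehicle-control absorbance. Mean ± SE, 3–4 experiments.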

KB = test: Cytotoxicity against human KB cells after 48 hrs by MTT assay; type: cell-based
In short: (§1)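 KB and KB-C2 cells grown in DMEM with 10% FBS, with KB-C2 maintained with 2 µg/mL colchicine. 5 × 10^3 cells/well were preincubated 24 h, then exposed 48 h at 37 °C, 5% CO2 to graded concentrations (DMSO final <0.5%). MTT read-out. IC50 was the concentration giving 50% of vehicle-control absorbance. Mean ± SE of 3–4 experiments.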

[3] = Cytotoxicity against human colchicine-resistant KBC2 cells after 48 hrs by MTT assay; type: cell-based; conditions: KB-C2, 48 h; in short: as §1
COLO 205 = test: Cytotoxicity against human COLON205 cells after 48 hrs by MTT assay; type: cell-based; conditions: COLO 205, 48 h
In short: (§2)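 MCF7 or COLO205 cells in RPMI1640 with 10% FBS, seeded at 5 × 10^3 cells and preincubated 24 h. Graded concentrations (DMSO final <0.5%) were then applied for 48 h at 37 °C, 5% CO2. Proliferation read by MTT. IC50 was the concentration halving absorbance versus vehicle-treated controls. Mean ± SE of 3–4 experiments.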

[4] = Cytotoxicity against human colchicine-resistant KBC2 cells in presence of 2.5 uM colchicine after 48 hrs by MTT assay; type: cell-based; conditions: KB-C2, 48 h
In short: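 Colchicine-resistant KB-C2 cells, maintained in DMEM/10% FBS with 2 µg/mL colchicine. Seeded at 5 × 10^3 cells/well, preincubated 24 h, then given graded test concentrations (DMSO final <0.5%) together with 2.5 µM colchicine for 48 h at 37 °C, 5% CO2. MTT read-out. IC50 was 50% of vehicle-control absorbance. Mean ± SE, 3–4 experiments.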

MCF7 = test: Cytotoxicity against human MCF7 cells after 48 hrs by MTT assay; type: cell-based; conditions: MCF7, 48 h; in short: as §2
MDR = test: Reversal of MDR against KBC2 cells assessed as reduction in cytotoxicity of colchicine at 5 ug/ml; type: functional, cell-based; conditions: Homo sapiens

SMILES	IC50 [1] [µM]	IC50 (K562) [µM]	IC50 [2] [µM]	IC50 (KB) [µM]	IC50 [3] [µM]	IC50 (COLO 205) [µM]	IC50 [4] [µM]	IC50 (MCF7) [µM]	Activity (MDR)
CC(=O)O[C@@H]1CC[C@]2(C)[C@H]3CC[C@@H]4[C@@H]([C@]5(C)CC[C@H](C(C)(C)O)O5)CC[C@@]4(C)[C@]3(C)CC[C@H]2C1(C)C	68.3	41.6	50.5	44.8	89.6	54.2	43.6	47.5	–
CC(C)(O)[C@H]1CC[C@@](C)([C@H]2CC[C@]3(C)[C@@H]2CC[C@@H]2[C@@]4(C)CC[C@@H](OC(=O)CC(=O)O)C(C)(C)[C@@H]4CC[C@]23C)O1	42.5	57.5	47.2	60.8	69.6	55.6	65.5	64.1	–
C=C(C)[C@@H](O)CC[C@](C)(O)[C@H]1CC[C@]2(C)[C@@H]1CC[C@@H]1[C@@]3(C)CCC(=O)C(C)(C)[C@@H]3CC[C@]12C	50.4	40.2	35.9	70.2	78.5	58.8	29.8	73.1	–
CC(=O)O[C@@H]1C[C@@H]2[C@@]3(C)CC[C@@H](O)C(C)(C)[C@@H]3CC[C@@]2(C)[C@]2(C)CC[C@H]([C@]3(C)CC[C@H](C(C)(C)O)O3)[C@@H]12	15.3	27.5	15.4	36.5	25.7	36.7	3.5	34.2	–
CC(=O)O[C@@H]1C[C@@H]2[C@@]3(C)CC[C@@H](OC(C)=O)C(C)(C)[C@@H]3CC[C@@]2(C)[C@]2(C)CC[C@H]([C@]3(C)CC[C@H](C(C)(C)O)O3)[C@@H]12	23.9	26.2	33.2	35.1	62.2	58	3	78.4	–
COC(=O)CC(=O)O[C@@H]1CC[C@]2(C)[C@H]3CC[C@@H]4[C@@H]([C@]5(C)CCC(=O)O5)CC[C@@]4(C)[C@]3(C)CC[C@H]2C1(C)C	26.5	47.2	56.1	58	30.4	> 100	3.3	> 100	–
CC(C)(O)[C@H]1CC[C@@](C)([C@H]2CC[C@]3(C)[C@@H]2CC[C@@H]2[C@@]4(C)CC[C@@H](O)C(C)(C)[C@@H]4CC[C@]23C)O1	45.2	48.5	73.9	43.4	55.3	–	28.6	57.9	–
C=C1CC[C@]2(C)CC[C@]3(C)[C@H](CC[C@@H]4[C@@](C)(CCC(=O)O)[C@H](C(=C)C)CC[C@]43C)[C@@H]2[C@H]1C	> 100	> 100	> 100	> 100	> 100	> 100	> 100	> 100	–
C=C(C)[C@@H]1CC[C@]2(C)[C@H](CCC3=C4CC(C)(C)CC[C@]4(C)CC[C@]32C)[C@@]1(C)CCC(=O)O	24.8	28	25.9	27.5	58	38.1	36.3	37.4	–
COC(=O)CC(=O)O[C@@H]1CC[C@]2(C)[C@H]3CC[C@@H]4[C@@H]([C@]5(C)CC[C@H](C(C)(C)O)O5)CC[C@@]4(C)[C@]3(C)CC[C@H]2C1(C)C	41.1	35.4	31.1	64.2	87	57.2	13.6	63.6	–
C=C(C)[C@@H]1CC[C@]2(C(=O)O)CC[C@]3(C)[C@H](CC[C@@H]4[C@@]5(C)CCC(=O)C(C)(C)[C@@H]5CC[C@]43C)[C@@H]12 [BETUNOLIC ACID]	48.4	16.1	73.5	3.8	2.3	36.8	0.64	49	–
CC1(C)[C@H](O)CC[C@]2(C)[C@H]3CC[C@@H]4[C@@H]([C@]5(C)CCC(=O)O5)CC[C@@]4(C)[C@]3(C)CC[C@@H]12 [CABRALEAHYDROXYLACTONE]	> 100	> 100	> 100	> 100	> 100	> 100	20.6	> 100	–
CC1(C)C(=O)CC[C@]2(C)[C@H]3CC[C@@H]4[C@@H]([C@]5(C)CCC(=O)O5)CC[C@@]4(C)[C@]3(C)CC[C@@H]12 [CABRALELACTONE]	> 100	> 100	> 100	63.5	> 100	> 100	28.5	97.9	–
CC(C)(O)[C@@H]1CC[C@@](C)([C@H]2CC[C@]3(C)[C@@H]2CC[C@@H]2[C@@]4(C)CCC(=O)C(C)(C)[C@@H]4CC[C@]23C)O1 [CABRALEONE]	> 100	> 100	> 100	> 100	> 100	> 100	62.4	> 100	–
CC(C)=CCC[C@](C)(O)[C@H]1CC[C@]2(C)[C@@H]1CC[C@@H]1[C@@]3(C)CCC(=O)C(C)(C)[C@@H]3CC[C@]12C [DIPTEROCARPOL]	> 100	> 100	> 100	> 100	> 100	> 100	38.2	> 100	–
CC(C)(O)[C@H]1CC[C@@]2(C)C1CC[C@]1(C)[C@@H]2CC[C@@H]2[C@@]3(C)CCC(=O)C(C)(C)[C@@H]3CC[C@]21C (stereo not given in full) [HYDROXYHOPANONE]	> 100	> 100	> 100	> 100	> 100	77.1	> 100	> 100	–
COC(=O)CC(=O)O[C@@H]1CC[C@]2(C)[C@H]3C[C@@H](OC(C)=O)[C@@H]4[C@@H]([C@]5(C)CC[C@H](C(C)(C)O)O5)CC[C@@]4(C)[C@]3(C)CC[C@H]2C1(C)C [METHYL PAPYRIFERATE]	10.6	32.6	36.8	33.8	31.1	49.6	3.7	48.9	Active
C=C(C)[C@@H]1CC[C@]2(C)[C@H](CC[C@@H]3[C@@H]([C@]4(C)CC[C@H](C(C)(C)O)O4)CC[C@]32C)[C@@]1(C)CCC(=O)OC [METHYL SHOREATE]	47.1	45.3	50.9	66.6	93.5	67.7	20.1	59.7	–
CC(C)(O)[C@H]1CC[C@@](C)([C@H]2CC[C@]3(C)[C@@H]2CC[C@@H]2[C@@]4(C)CCC(=O)C(C)(C)[C@@H]4CC[C@]23C)O1 [OCOTILLONE]	> 100	> 100	> 100	> 100	> 100	> 100	64.2	> 100	–
CC(=O)O[C@@H]1C[C@@H]2[C@@]3(C)CC[C@@H](OC(=O)CC(=O)O)C(C)(C)[C@@H]3CC[C@@]2(C)[C@]2(C)CC[C@H]([C@]3(C)CC[C@H](C(C)(C)O)O3)[C@@H]12 [PAPYRIFERIC ACID]	34.5	47.6	42.5	47.8	66	52.2	60.1	71.7	–
